According to ChEMBL document CHEMBL1141647, “Novel ofloxacin derivatives: synthesis, antimycobacterial and toxicological evaluation” (Bioorg Med Chem Lett, 2008):
pIC50: −log10 of the molar value. In brackets after ≈: the same amount, converted by molar mass.

How the values were obtained:
Mus musculus [1] = test: Phototoxic effect in UV light irradiated mouse assessed as number of mouse bearing erythema at 140 mg/kg, after 96 hrs relative to control; type: ADME, organism-based; design: dose 140 mg/kg; conditions: in vivo
Outline: (§1)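 Mice received 140 mg/kg and were UV-irradiated immediately after dosing, irradiation ending at 4 h. Both ears were scored for erythema at 0, 4, 24, 48, 72 and 96 h, counted as the number of mice with erythema. Vehicle control was 0.5% aqueous sodium carboxymethylcellulose at 10 mL/kg.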

DNA gyrase subunit A = DNA gyrase subunit A (Mycolicibacterium smegmatis, UniProt Q59556); test: Inhibition of Mycobacterium smegmatis DNA gyrase
Sequence of DNA gyrase subunit A (Q59556 whole entry): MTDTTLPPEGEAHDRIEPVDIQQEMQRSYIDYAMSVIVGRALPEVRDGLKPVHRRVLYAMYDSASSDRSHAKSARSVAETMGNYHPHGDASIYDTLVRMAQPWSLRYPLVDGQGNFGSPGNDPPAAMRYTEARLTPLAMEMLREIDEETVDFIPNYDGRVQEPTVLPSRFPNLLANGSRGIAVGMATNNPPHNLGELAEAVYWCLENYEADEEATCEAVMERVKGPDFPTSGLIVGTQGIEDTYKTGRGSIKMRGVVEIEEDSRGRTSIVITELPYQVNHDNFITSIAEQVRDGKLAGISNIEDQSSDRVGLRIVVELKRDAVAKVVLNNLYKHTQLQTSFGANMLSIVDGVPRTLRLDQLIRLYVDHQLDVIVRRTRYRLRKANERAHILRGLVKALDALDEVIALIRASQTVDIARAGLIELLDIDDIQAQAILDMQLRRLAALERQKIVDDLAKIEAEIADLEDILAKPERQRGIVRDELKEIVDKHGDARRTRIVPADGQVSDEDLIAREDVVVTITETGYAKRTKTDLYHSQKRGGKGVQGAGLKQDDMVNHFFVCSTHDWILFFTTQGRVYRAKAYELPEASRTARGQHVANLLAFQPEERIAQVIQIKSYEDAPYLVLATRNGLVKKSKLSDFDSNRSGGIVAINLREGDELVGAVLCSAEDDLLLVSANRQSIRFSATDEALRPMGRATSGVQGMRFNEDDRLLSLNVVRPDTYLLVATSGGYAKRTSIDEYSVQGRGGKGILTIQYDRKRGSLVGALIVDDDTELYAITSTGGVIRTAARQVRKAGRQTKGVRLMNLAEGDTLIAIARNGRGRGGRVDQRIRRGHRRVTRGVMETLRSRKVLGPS
Outline: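 Inhibition of DNA supercoiling by M. smegmatis (MC²) gyrase, run under standard assay conditions. Varying compound amounts were tested against a fixed amount of enzyme, and IC50 was derived from that series. Relaxed circular DNA served as marker, 5% DMSO as solvent control, and moxifloxacin at 5 µg/mL as positive control.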

Mus musculus [2] = test: Phototoxic effect in mouse assessed as ear thickness at 140 mg/kg administered before UV light exposure relative to control; type: ADME, organism-based; design: dose 140 mg/kg; conditions: in vivo
Outline: (§2)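 Mice dosed at 140 mg/kg and exposed to UV immediately after dosing. Irradiation ended at 4 h. Ear thickness (mm) was measured at 0 (pre-dose), 4, 24, 48, 72 and 96 h, left and right ears averaged, mean ± SEM. Comparison was against vehicle controls (0.5% aqueous sodium carboxymethylcellulose, 10 mL/kg) and against the 0 h reading.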

Mus musculus [3] = test: Phototoxic effect in UV light irradiated mouse assessed as ear thickness at 140 mg/kg, after 72 hrs relative to control; type: ADME, organism-based; design: dose 140 mg/kg; conditions: in vivo; outline: as §2
Mus musculus [4] = test: Phototoxic effect in UV light irradiated mouse assessed as ear thickness at 140 mg/kg, after 24 hrs relative to control; type: ADME, organism-based; design: dose 140 mg/kg; conditions: in vivo; outline: as §2
Mus musculus [5] = test: Phototoxic effect in UV light irradiated mouse assessed as ear thickness at 140 mg/kg, after 48 hrs relative to control; type: ADME, organism-based; design: dose 140 mg/kg; conditions: in vivo; outline: as §2
[6] = system: Mycolicibacterium smegmatis; test: Antimycobacterial activity against Mycobacterium smegmatis ATCC 14468 by agar dilution method; type: functional
Outline: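 MC² (M. smegmatis) growth inhibition; MIC99 taken as the lowest concentration giving complete inhibition of bacterial growth, in µM.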

Mus musculus [7] = test: Phototoxic effect in mouse assessed as number of mouse bearing erythema at 140 mg/kg administered before UV light exposure relative to control; type: ADME, organism-based; design: dose 140 mg/kg; conditions: in vivo; outline: as §1
Mus musculus [8] = test: Phototoxic effect in UV light irradiated mouse assessed as number of mouse bearing erythema at 140 mg/kg, after 48 hrs relative to control; type: ADME, organism-based; design: dose 140 mg/kg; conditions: in vivo; outline: as §1
Mus musculus [9] = test: Phototoxic effect in UV light irradiated mouse assessed as ear thickness at 140 mg/kg, after 96 hrs relative to control; type: ADME, organism-based; design: dose 140 mg/kg; conditions: in vivo; outline: as §2
Mus musculus [10] = test: Phototoxic effect in UV light irradiated mouse assessed as ear thickness at 140 mg/kg, after 4 hrs relative to control; type: ADME, organism-based; design: dose 140 mg/kg; conditions: in vivo; outline: as §2
Mus musculus [11] = test: Phototoxic effect in UV light irradiated mouse assessed as number of mouse bearing erythema at 140 mg/kg, after 72 hrs relative to control; type: ADME, organism-based; design: dose 140 mg/kg; conditions: in vivo; outline: as §1
[12] = system: Mycobacterium tuberculosis; test: Antimycobacterial activity against Mycobacterium tuberculosis H37Rv by agar dilution method; type: functional
Outline: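 MIC99 was taken as the lowest concentration giving complete inhibition of bacterial growth.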

Mus musculus [13] = test: Phototoxic effect in UV light irradiated mouse assessed as number of mouse bearing erythema at 140 mg/kg, after 24 hrs relative to control; type: ADME, organism-based; design: dose 140 mg/kg; conditions: in vivo; outline: as §1
Vero = test: Cytotoxicity against african green monkey Vero cells after 72 hrs by MTT assay; type: cell-based; conditions: Chlorocebus sabaeus
Outline: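 Vero cells exposed for 72 h; tested up to 62.5 µg/mL. Viability was read as cellular conversion of MTT to formazan, and IC50 was reported in µM.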

Mus musculus [14] = test: Phototoxic effect in UV light irradiated mouse assessed as number of mouse bearing erythema at 140 mg/kg, after 4 hrs relative to control; type: ADME, organism-based; design: dose 140 mg/kg; conditions: in vivo; outline: as §1
[15] = system: Mycobacterium tuberculosis; test: Antimycobacterial activity against Mycobacterium tuberculosis ATCC 35801 infected CD1 mouse spleen assessed as viable organisms at 50 mg/kg, ip after 35 days relative to control; type: functional; conditions: route intraperitoneal
Outline: (§3)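 CD-1 mice infected intravenously with M. tuberculosis ATCC 35801; intraperitoneal treatment started 10 days after inoculation and continued for 10 days. At 35 days postinfection, spleens and right lungs were removed aseptically and viable organisms counted (log CFU). Counts were compared with vehicle-treated controls.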

[16] = system: Mycobacterium tuberculosis; test: Antimycobacterial activity against Mycobacterium tuberculosis ATCC 35801 infected CD1 mouse lungs assessed as viable organisms at 50 mg/kg, ip after 35 days relative to control; type: functional; conditions: route intraperitoneal; outline: as §3

SMILES | MIC99 [6] [µM] | MIC99 [12] [µM] | pIC50 (Vero) | also measured
CC1COc2c(N3CCN(C(=O)c4ccco4)CC3)c(F)cc3c(=O)c(C(=O)O)cn1c23 (stereo unspecified) | 3.53 (≈ 1.56 µg/mL) | 7.09 (≈ 3.13 µg/mL) | – | Activity (Mus musculus [1]): Non-toxic; pIC50 (DNA gyrase subunit A): < 3.95; Activity (Mus musculus [2]): 0.29 mm; Activity (Mus musculus [3]): 0.29 mm; Activity (Mus musculus [4]): 0.29 mm; Activity (Mus musculus [5]): 0.29 mm; Activity (Mus musculus [7]): Non-toxic; Activity (Mus musculus [8]): Non-toxic; Activity (Mus musculus [9]): 0.3 mm; Activity (Mus musculus [10]): 0.3 mm; Activity (Mus musculus [11]): Non-toxic; Activity (Mus musculus [13]): Non-toxic
CC1COc2c(N3CCC(n4c(=O)[nH]c5cc(Cl)ccc54)CC3)c(F)c([N+](=O)[O-])c3c(=O)c(C(=O)O)cn1c23 (stereo unspecified) | 1.39 (≈ 0.776 µg/mL) | 0.34 (≈ 0.19 µg/mL) | 3.95 | –
Cc1onc(-c2c(F)cccc2F)c1C(=O)N1CCN(c2c(F)c([N+](=O)[O-])c3c(=O)c(C(=O)O)cn4c3c2OCC4C)CC1 (stereo unspecified) | 1.27 (≈ 0.779 µg/mL) | 5.1 (≈ 3.13 µg/mL) | 3.99 | –
CC1COc2c(N3CCC4(CC3)OCCO4)c(F)cc3c(=O)c(C(=O)O)cn1c23 (stereo unspecified) | 3.86 (≈ 1.56 µg/mL) | 0.47 (≈ 0.19 µg/mL) | 3.81 | Activity (Mus musculus [1]): Non-toxic; pIC50 (DNA gyrase subunit A): 3.91; Activity (Mus musculus [2]): 0.34 mm; Activity (Mus musculus [3]): 0.32 mm; Activity (Mus musculus [4]): 0.32 mm; Activity (Mus musculus [5]): 0.31 mm; Activity (Mus musculus [7]): Non-toxic; Activity (Mus musculus [9]): 0.35 mm; Activity (Mus musculus [14]): Toxic; Activity (Mus musculus [10]): 0.37 mm; Activity (Mus musculus [13]): Toxic
CC1COc2c(N3CCn4cc(C(=O)O)nc4C3)c(F)c([N+](=O)[O-])c3c(=O)c(C(=O)O)cn1c23 (stereo unspecified) | 6.61 (≈ 3.13 µg/mL) | 0.19 (≈ 0.0899 µg/mL) | 3.88 | Log10 cfu [15]: 6.11; Log10 cfu [16]: 6.08
CC1COc2c(N3CCN(C)CC3)c(F)cc3c(=O)c(C(=O)O)cn1c23 (stereo unspecified) [OFLOXACIN] | 2.16 (≈ 0.781 µg/mL) | 2.16 (≈ 0.781 µg/mL) | < 3.81 | Log10 cfu [15]: 7.61; Log10 cfu [16]: 6.61
COc1cc2c(cc1OC)CN(c1c(F)c([N+](=O)[O-])c3c(=O)c(C(=O)O)cn4c3c1OCC4C)CC2 (stereo unspecified) | 12.5 (≈ 6.25 µg/mL) | 1.56 (≈ 0.779 µg/mL) | 4.20 | –
CC1CN(c2c(F)c([N+](=O)[O-])c3c(=O)c(C(=O)O)cn4c3c2OCC4C)CC(C)O1 (stereo unspecified) | 1.85 (≈ 0.78 µg/mL) | 1.85 (≈ 0.78 µg/mL) | 3.83 | pIC50 (DNA gyrase subunit A): < 3.93
CC1COc2c(N3CCC4(CC3)OCCO4)c(F)c([N+](=O)[O-])c3c(=O)c(C(=O)O)cn1c23 (stereo unspecified) | 3.47 (≈ 1.56 µg/mL) | 0.21 (≈ 0.0944 µg/mL) | 3.86 | –
COc1cc2c(cc1OC)CN(c1c(F)cc3c(=O)c(C(=O)O)cn4c3c1OCC4C)CC2 (stereo unspecified) | 13.8 (≈ 6.25 µg/mL) | 1.72 (≈ 0.782 µg/mL) | < 3.86 | –
CC1COc2c(N3CCN(C(c4ccccc4)c4ccc(Cl)cc4)CC3)c(F)c([N+](=O)[O-])c3c(=O)c(C(=O)O)cn1c23 (stereo unspecified) | 0.66 (≈ 0.391 µg/mL) | 2.63 (≈ 1.56 µg/mL) | 3.98 | Activity (Mus musculus [1]): Non-toxic; pIC50 (DNA gyrase subunit A): 4.77; Activity (Mus musculus [2]): 0.28 mm; Activity (Mus musculus [3]): 0.29 mm; Activity (Mus musculus [4]): 0.28 mm; Activity (Mus musculus [5]): 0.29 mm; Activity (Mus musculus [7]): Non-toxic; Activity (Mus musculus [8]): Non-toxic; Activity (Mus musculus [9]): 0.31 mm; Activity (Mus musculus [14]): Non-toxic; Activity (Mus musculus [10]): 0.28 mm; Activity (Mus musculus [11]): Non-toxic; Activity (Mus musculus [13]): Non-toxic
CC1COc2c(N3CCn4cc(C(=O)O)nc4C3)c(F)cc3c(=O)c(C(=O)O)cn1c23 (stereo unspecified) | 29.2 (≈ 12.5 µg/mL) | 0.91 (≈ 0.39 µg/mL) | < 3.84 | –
CC1COc2c(N3CCN(C(=O)C4COc5ccccc5O4)CC3)c(F)cc3c(=O)c(C(=O)O)cn1c23 (stereo unspecified) | 49.1 (≈ 25 µg/mL) | 12.3 (≈ 6.25 µg/mL) | – | –
CC1COc2c(N3CCN(C)C(c4ccccc4)C3)c(F)c([N+](=O)[O-])c3c(=O)c(C(=O)O)cn1c23 (stereo unspecified) | 6.49 (≈ 3.13 µg/mL) | 3.23 (≈ 1.56 µg/mL) | 3.89 | –
Cc1onc(-c2c(F)cccc2F)c1C(=O)N1CCN(c2c(F)cc3c(=O)c(C(=O)O)cn4c3c2OCC4C)CC1 (stereo unspecified) | 44 (≈ 25 µg/mL) | 11 (≈ 6.25 µg/mL) | – | –
CC1COc2c(N3CCC(O)(c4ccc(Cl)cc4)CC3)c(F)c([N+](=O)[O-])c3c(=O)c(C(=O)O)cn1c23 (stereo unspecified) | 6.04 (≈ 3.13 µg/mL) | 1.51 (≈ 0.782 µg/mL) | 4.22 | –
